According to ChEMBL document CHEMBL5357082, “Identification and Optimization of Small Molecule Pyrazolopyrimidine TLR7 Agonists for Applications in Immuno-oncology” (ACS Med Chem Lett, 2024):
The source made the active and inactive calls. The rule behind the calls is not given here.

What was measured:
Toll-like receptor 7 = target: T1, Toll-like receptor 7 (Mus musculus, UniProt P58681); experiment: Agonist activity at mouse TLR7
T1 sequence (P58681 whole entry): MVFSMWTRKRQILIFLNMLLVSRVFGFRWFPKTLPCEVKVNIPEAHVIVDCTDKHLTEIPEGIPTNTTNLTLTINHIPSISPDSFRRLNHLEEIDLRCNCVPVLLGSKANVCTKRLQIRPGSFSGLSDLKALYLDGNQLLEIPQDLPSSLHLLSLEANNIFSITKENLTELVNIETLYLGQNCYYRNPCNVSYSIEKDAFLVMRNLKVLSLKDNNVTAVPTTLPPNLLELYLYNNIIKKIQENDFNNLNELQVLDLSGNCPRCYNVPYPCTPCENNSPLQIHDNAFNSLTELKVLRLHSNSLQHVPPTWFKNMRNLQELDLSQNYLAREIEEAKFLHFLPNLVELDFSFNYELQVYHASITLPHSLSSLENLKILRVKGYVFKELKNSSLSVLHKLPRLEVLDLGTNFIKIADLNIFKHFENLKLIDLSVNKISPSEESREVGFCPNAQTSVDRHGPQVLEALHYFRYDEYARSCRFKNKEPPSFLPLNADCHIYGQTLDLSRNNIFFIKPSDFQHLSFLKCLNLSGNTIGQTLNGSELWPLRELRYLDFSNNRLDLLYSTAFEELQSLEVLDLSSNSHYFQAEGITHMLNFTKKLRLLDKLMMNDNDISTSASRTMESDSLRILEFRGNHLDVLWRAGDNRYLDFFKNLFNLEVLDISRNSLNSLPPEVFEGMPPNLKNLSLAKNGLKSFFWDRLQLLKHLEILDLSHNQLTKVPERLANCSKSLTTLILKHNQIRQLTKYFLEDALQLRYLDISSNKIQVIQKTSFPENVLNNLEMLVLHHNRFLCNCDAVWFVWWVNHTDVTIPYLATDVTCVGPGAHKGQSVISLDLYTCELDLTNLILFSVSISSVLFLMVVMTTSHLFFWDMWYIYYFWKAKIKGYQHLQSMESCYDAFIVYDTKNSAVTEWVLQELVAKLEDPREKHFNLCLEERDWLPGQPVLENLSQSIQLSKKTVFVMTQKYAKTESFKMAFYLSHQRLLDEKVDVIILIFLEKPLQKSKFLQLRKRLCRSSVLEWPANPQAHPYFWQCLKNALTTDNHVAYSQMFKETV

[1] = Metabolic stability in human liver microsomes assessed as compound remaining at 0.5 uM incubated for 10 mins in presence of NADPH by UV absorbance based assay; type: ADME, Microsome; settings: read-out: Stability
[2] = Metabolic stability in mouse liver microsomes assessed as compound remaining at 0.5 uM incubated for 10 mins in presence of NADPH by UV absorbance based assay; type: ADME, Microsome; settings: read-out: Stability
[3] = Drug concentration in nontumor bearing Balb/C mouse at 0.5 mg/kg measured after 5 mins; type: ADME, organism-based; settings: in vivo, read-out: Drug uptake
Mus musculus = experiment: Immunostimulatory activity in nontumor bearing Balb/C mouse assessed as increase in IFNalpha production in serum at 0.5 to 1 mg/kg, iv measured after 2 hrs by ELISA; type: functional, organism-based; settings: dose 0.5-1 mg/kg
Procedure, shortened: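 Nontumor-bearing female Balb/C mice received a single 1 mg/kg dose. Serum IFNα was measured 2 h after administration, with N = 9 mice per group.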

[4] = AUClast in nontumor bearing Balb/C mouse at 0.5 mg/kg; type: ADME, organism-based; parameters: dose 0.5 mg/kg; settings: in vivo
[5] = Clearance in nontumor bearing Balb/C mouse at 0.5 mg/kg; type: ADME, organism-based; settings: in vivo
Cytochrome P450 2C9 = Cytochrome P450 2C9 (Homo sapiens, UniProt P11712); experiment: Inhibition of CYP2C9 (unknown origin); type: ADME
Cytochrome P450 2C9, sequence (P11712 whole entry): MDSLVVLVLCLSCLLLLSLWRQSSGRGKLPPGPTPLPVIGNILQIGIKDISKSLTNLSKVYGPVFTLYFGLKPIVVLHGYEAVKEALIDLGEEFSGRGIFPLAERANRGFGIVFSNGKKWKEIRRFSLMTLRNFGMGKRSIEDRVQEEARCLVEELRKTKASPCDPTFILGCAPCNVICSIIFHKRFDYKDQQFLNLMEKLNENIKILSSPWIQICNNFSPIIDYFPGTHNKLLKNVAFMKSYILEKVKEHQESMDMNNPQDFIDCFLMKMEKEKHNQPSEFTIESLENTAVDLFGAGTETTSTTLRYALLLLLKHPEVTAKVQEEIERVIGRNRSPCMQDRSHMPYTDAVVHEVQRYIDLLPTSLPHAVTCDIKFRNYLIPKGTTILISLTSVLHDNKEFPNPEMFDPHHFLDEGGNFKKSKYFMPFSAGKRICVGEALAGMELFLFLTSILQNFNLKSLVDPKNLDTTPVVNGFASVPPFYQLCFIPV

Cytochrome P450 2D6 = Cytochrome P450 2D6 (Homo sapiens, UniProt P10635); experiment: Inhibition of CYP2D6 (unknown origin); type: ADME
Cytochrome P450 2D6, sequence (P10635 whole entry): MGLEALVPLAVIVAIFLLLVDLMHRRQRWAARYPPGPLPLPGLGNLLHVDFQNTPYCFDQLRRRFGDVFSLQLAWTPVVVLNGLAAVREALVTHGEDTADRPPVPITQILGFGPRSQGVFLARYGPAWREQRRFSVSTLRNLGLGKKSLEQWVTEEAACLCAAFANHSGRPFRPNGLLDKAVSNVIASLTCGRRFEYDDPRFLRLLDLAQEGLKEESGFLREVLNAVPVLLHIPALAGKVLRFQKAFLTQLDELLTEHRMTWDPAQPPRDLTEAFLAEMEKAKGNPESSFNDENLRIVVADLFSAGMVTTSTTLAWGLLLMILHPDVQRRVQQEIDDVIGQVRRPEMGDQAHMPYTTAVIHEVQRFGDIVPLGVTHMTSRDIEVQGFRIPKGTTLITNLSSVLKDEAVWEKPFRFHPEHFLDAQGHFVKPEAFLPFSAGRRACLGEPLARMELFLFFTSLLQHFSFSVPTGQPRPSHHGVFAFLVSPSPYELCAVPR

Cytochrome P450 3A4 = Cytochrome P450 3A4 (Homo sapiens, UniProt P08684); experiment: Inhibition of CYP3A4 (unknown origin) using BFC as substrate; type: ADME
Cytochrome P450 3A4, sequence (P08684 whole entry): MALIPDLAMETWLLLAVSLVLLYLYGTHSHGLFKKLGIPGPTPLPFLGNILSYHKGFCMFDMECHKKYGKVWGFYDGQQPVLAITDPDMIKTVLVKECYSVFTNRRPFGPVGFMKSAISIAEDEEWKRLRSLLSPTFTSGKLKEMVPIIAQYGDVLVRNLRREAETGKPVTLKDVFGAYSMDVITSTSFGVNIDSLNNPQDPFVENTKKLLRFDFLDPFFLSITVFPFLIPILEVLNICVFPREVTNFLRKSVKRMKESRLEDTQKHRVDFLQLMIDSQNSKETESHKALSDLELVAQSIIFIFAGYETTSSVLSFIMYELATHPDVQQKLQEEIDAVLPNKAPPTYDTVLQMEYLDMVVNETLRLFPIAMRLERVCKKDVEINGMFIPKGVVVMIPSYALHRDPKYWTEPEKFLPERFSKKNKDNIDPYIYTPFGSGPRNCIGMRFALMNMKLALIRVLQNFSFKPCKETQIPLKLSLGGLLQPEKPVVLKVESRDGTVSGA

Cytochrome P450 2C8 = target: T2, Cytochrome P450 2C8 (Homo sapiens, UniProt P10632); experiment: Inhibition of CYP2C8 (unknown origin); type: ADME
T2 sequence (P10632 whole entry): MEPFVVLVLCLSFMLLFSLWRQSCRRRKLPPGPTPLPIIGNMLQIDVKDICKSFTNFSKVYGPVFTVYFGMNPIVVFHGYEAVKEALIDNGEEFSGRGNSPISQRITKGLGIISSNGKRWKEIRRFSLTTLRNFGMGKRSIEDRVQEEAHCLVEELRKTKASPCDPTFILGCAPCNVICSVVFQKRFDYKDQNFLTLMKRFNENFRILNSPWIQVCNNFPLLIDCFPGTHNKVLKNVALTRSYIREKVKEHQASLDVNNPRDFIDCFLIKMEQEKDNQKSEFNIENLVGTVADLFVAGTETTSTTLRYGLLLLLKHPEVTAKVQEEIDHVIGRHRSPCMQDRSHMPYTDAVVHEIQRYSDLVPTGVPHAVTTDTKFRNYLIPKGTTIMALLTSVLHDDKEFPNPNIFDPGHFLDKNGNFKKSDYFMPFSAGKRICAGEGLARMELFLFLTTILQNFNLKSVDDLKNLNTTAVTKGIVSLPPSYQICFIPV

Question: Which EC50 (Toll-like receptor 7) does the source give for `CCC[C@@H](CCO)Nc1nc(N)nc2cnn(Cc3ncc(C4CCN(C5CCOCC5)CC4)cc3OC)c12` here?
Answer: 27 nM

Question: And the remaining at 10 min, 0.5 µM [1]?
Answer: 86%

Question: And the remaining at 10 min, 0.5 µM [2]?
Answer: 100%

Question: And the concentration at 5 min [3]?
Answer: 266 nM

Question: And the Activity (Mus musculus)?
Answer: Active

Question: What about the AUC(0-t) [4] of the same compound?
Answer: 0.655 µM·h

Question: What about the clearance [5] of the same compound?
Answer: 22 mL/min/kg

Question: What about the IC50 (Cytochrome P450 2C9) of the same compound?
Answer: > 20 µM

Question: What about the IC50 (Cytochrome P450 2D6) of the same compound?
Answer: > 20 µM

Question: What about the IC50 (Cytochrome P450 3A4) of the same compound?
Answer: > 20 µM

Question: And the IC50 (Cytochrome P450 2C8)?
Answer: > 20 µM
